# MsrA inh – inhibitors of bovine MsrA. AID 651718. inhibition, % at 15.5 µM. purified bovine MsrA, absorbance read-out. 0.75% of 360,000 active; in the data active means inhibition above about 4.5%;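 further: 0% = vehicle wells with enzyme and 100% = reference inhibitor wells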
# MC4R antagonist – antagonists of human melanocortin 4 receptor (MC4R); inhibition, % at 6.5 µM; AID 540295; 0.48% of 360,000 active; P32245; MC4R-expressing cells, MTII-stimulated cAMP, LANCE TR-FRET;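 active means inhibition above its plate's cutoff, the mean of tested wells on that plate plus 3 SD, cut at about 29% in these data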;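 further: 0% = Melanotan II alone and 100% = Melanotan II plus saturating MCL0020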
#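 Material: U2OS-MC4R stable cell line | Reagent: Melanotan II challenge after compound preincubation | Doses: One concentration, 6.5 µM nominal | Incubation: 30-min compound preincubation, 1-h Melanotan II challenge, 1-h detection, room temperature | Signal: TR-FRET cAMP assay | Replicates: One well per compound, no replicates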
# MC4R ag barr – human MC4R agonism via beta-arrestin; activation, % at 8.9 µM; 0.98% of 360,000 active; U2OS MC4R beta-arrestin complementation, luminescence; percent of melanotan II response, DMSO zero;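 active means activation above a per-plate cutoff, the mean activation of sample wells on that plate plus 3 SD, cut at about 8% in these data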
# bovine MsrA act – activators of bovine methionine sulfoxide reductase A; purified bovine MsrA, absorbance read-out; activation, % at 10.6 µM; 0.3% of 360,000 active; AID 602163; in the data active means activation above about 7.5%;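 further: 0% = vehicle and 100% = reference activator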
# MC4R barr ag – human MC4R beta-arrestin agonism confirmation; shares compounds with MC4R ag barr; 31% of 2,400 active; U2OS MC4R beta-arrestin recruitment, luminescence; scaled DMSO 0%, Melanotan II 100%; activation, % at 8.9 µM;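 active means mean activation across replicates above the hit cutoff set in the earlier primary screen, cut at about 8% in these data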
# MOR-DOR barr ag – OPRM1-OPRD1 heterodimer agonism counter-screen; shares compounds with MC4R ag barr; U2OS PathHunter beta-arrestin, beta-gal luminescence; percent of deltorphin B response, DMSO zero; activation, % at 9.2 µM; 5.8% of 2,400 active;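 active means mean activation across replicates exceeds the hit threshold derived in the earlier primary screen, cut at about 18% in these data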;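 further: 100% = deltorphin B at 0.9 µM final and 0% = DMSO alone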
# The depositor's hits bear a star; . = not tested or not shown. This is a sample that favours compounds with a hit; in the whole collection about 2.3% have one here.
SMILES,MsrA inh,MC4R antagonist,MC4R ag barr,bovine MsrA act,MC4R barr ag,MOR-DOR barr ag
CCOC(=O)c1[nH]c(COC(=O)CCOc2ccccc2OC)c(C(=O)OCC)c1C,0,5,16*,0,2,6
Cc1cc(OC(C)C(=O)NCc2ccccn2)c2c(C)cc(=O)oc2c1 (stereo not drawn),1,13,1,-1,.,.
Cc1ccc(C2(c3noc(CN4CCOCC4)n3)CCCC2)cc1,-1,4,3,-6,.,.
COc1ccc2nc3oc(C(=O)NCCCOC(C)C)cc3cc2c1,1,6,-1,-4,.,.
O=C(CCN1C(=O)/C(=C/c2ccccc2F)SC1=S)N[C@@H](CO)Cc1ccccc1,0,7,11*,-4,-3,5
COc1ccc(C2/C(=C(/O)c3ccc(C)cc3)C(=O)C(=O)N2c2ccccn2)cc1OC (stereo not drawn),1,17,0,-6,.,.
Cn1c(CNC(=O)c2ccc(Cl)c(Cl)c2)nnc1SCC(=O)Nc1sc2c(c1C#N)CCCC2,1,5,11*,0,11*,3
CCc1cc2cc(C)ccc2nc1SCC(=O)NC1CCCC1,1,5,11*,-1,-1,8
O=C(CCN1C(=O)/C(=C/c2ccccc2)SC1=S)Nc1cccnc1,0,14,11*,-2,2,6
CCOc1ncccc1C(=O)N1CCN(c2ccc(C(F)(F)F)cn2)CC1,3,-1,-1,-1,.,.
C#CCN1C(=O)C(O)(c2c(C)[nH]c3ccccc23)c2ccccc21 (stereo not drawn),-1,15,0,-1,.,.
Nc1ncc(-c2ccc(-c3ccccc3)cc2F)cc1-c1ccccc1F,3,10,-2,-1,.,.
COc1cc(NC(=O)c2ccco2)c(C(=O)OCC(=O)Nc2ncc(Cl)cc2Cl)cc1OC,-1,1,18*,-2,0,3
S=c1[nH]nc(-c2cccs2)n1/N=C/c1cn(-c2ccccc2)nc1-c1cccs1,0,25,10*,0,1,4
CN(CCN1CCOCC1)C(=O)CC1C(=O)NCCN1Cc1ccccc1C(F)(F)F (stereo not drawn),0,12,2,-2,.,.
O=S1(=O)N=C(N(CCO)/N=C/c2ccc(Cl)cc2)c2ccccc21,0,22,0,0,.,.
CC(C)Cn1c(N)c(C(=O)COC(=O)c2ccc(O)cc2)c(=O)n(C)c1=O,-2,2,-1,-2,.,.
COc1cc(/C=C2\CC/C(=C\c3cc(OC)c(O)c(OC)c3)C2=O)cc(OC)c1O,0,-8,21*,-9,56*,35*
O=C(CCN1C(=O)/C(=C/c2ccccc2)SC1=S)N[C@@H](CO)Cc1ccccc1,2,6,19*,-2,-2,4
Cc1cccc(NC(=O)CSCC(=O)N2CCN(c3cccc(C(F)(F)F)c3)CC2)c1,-1,12,4,0,.,.
Cc1cccc(C(=O)NNC(=O)c2c(O)c3ccccc3n(C)c2=O)c1,2,1,2,-3,.,.
O=C(COc1c(Br)cc(Br)c2cccnc12)Nc1ccccc1F,0,-1,13*,-2,2,2
COc1ccc(C(=O)COC(=O)c2c(-c3ccccc3)noc2C)c(OC)c1,2,7,14*,-2,0,2
CCOC(=O)c1snc(-c2ccc(F)cc2)c1N,2,0,-1,-6,.,.
CC(C)(C)NC(=O)c1cccc2c1C(=O)c1ccccc1-2,3,2,-1,-3,.,.
Cc1ccc2c(COC(=O)c3ccccc3Br)cc(=O)oc2c1,-1,-5,9.7*,1,4,3
O=C(COC(=O)c1ccccc1Nc1cccc(C(F)(F)F)c1)NCc1ccco1,0,-7,13*,-2,6,9
